# Measurements pooled from the literature.
# Compare with care: the assays were run in different laboratories.
# AXL: Tyrosine-protein kinase receptor UFO (AXL, Homo sapiens, UniProt P30530)
Structure (SMILES),target,observed,mode,technique,tested at,measurement,result
Cn1cncc1[C@](O)(COc1ccc(C#N)cc1-c1ccc(OC(F)(F)F)cc1)c1ccc(C#N)cc1,AXL,cell-free assay,,competition with immobilised ligand,1 µM,remaining binding,100%
COc1cc(Nc2ncc(F)c(Nc3ccc4c(n3)NC(=O)C(C)(C)O4)n2)cc(OC)c1OC,AXL,binding,,competition with immobilised ligand,10 µM,inhibition,100%
CC(C)(C)c1cc(C=C(C#N)C#N)cc(Br)c1O,AXL,enzyme activity,inhibitor,,0.5 µM,remaining activity,103%
Nc1ncc(-c2nc(N3CCOCC3)nc(N3CCOCC3)n2)c(C(F)F)n1,AXL,binding,,competition with immobilised ligand,10 µM,remaining binding,91%
Cn1cc(-c2cccc(N3CCc4c(sc5c4CC(C)(C)C5)C3=O)c2CO)cc(Nc2ccncn2)c1=O,AXL,enzyme activity,inhibitor,,1 µM,inhibition,3%
O=c1[nH]c2ccccc2n1C1CCN(Cc2ccc(-c3[nH]c4cc5ncnc5cc4nc3-c3ccccc3)cc2)CC1,AXL,cell-free assay,,,0.5 µM,remaining signal,105%
COc1ncccc1-c1cnn2ccc(N3CCN(C(=O)OC(C)C)CC3)nc12,AXL,binding,,competition with immobilised ligand,1 µM,remaining binding,100%
Cc1nn(C)cc1-c1nc2c(N3CCN(Cc4ccc(Cl)cc4)CC3)c(Cl)cnc2[nH]1,AXL,binding,,competition with immobilised ligand,1 µM,remaining binding,2.2%
Cn1cc(-c2cc(F)cc(N3CCn4c(cc5c4CCCC5)C3=O)c2CO)cc(Nc2ccc(N3CCN(C4COC4)CC3)cn2)c1=O,AXL,enzyme activity,inhibitor,,0.1 µM,inhibition,12%
N#CC1(c2ccccn2)CCN(Cc2cc(C(=O)O)c(=O)n3ccccc23)CC1,AXL,cell-free assay,,competition with immobilised ligand,1 µM,remaining binding,91%
C#Cc1n[nH]c2c(-c3cn(C(C)c4ccccn4)c(=O)[nH]c3=O)cc(F)cc12 (centres unmarked),"Tyrosine-protein kinase receptor UFO (AXL, Homo sapiens, UniProt P30530, R499C)",enzyme activity,inhibitor,,1 µM,inhibition,67.6%
